Assay results reported in PMC8594913 (Nature cancer, 2021).

Legend:
MV4–11 cells [1] = test: Cell growth–death assay, MV4–11; assay type: cell-based, human
DNMT1 [2] = settings: cited from earlier work
DNMT3A = settings: cited from earlier work
[3] = biological target: other methyltransferases (n = 34); test: Methyltransferase selectivity panel; assay type: biochemical; settings: read-out: IC50 values, methyltransferase panel
Method in brief: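 Methyltransferase panel run at Reaction Biology with HotSpot technology in IC50 format (10-point, threefold serial dilution).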

kinases (n = 369) = test: Kinase selectivity panel; assay type: biochemical; settings: read-out: IC50 values, kinase panel, panel tested at 10 μM
Method in brief: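 Kinase panel run at Reaction Biology with HotSpot technology, compound at a single concentration of 10 μM. PIM1, PKD2/PRKD2 and DYRK2 were run in IC50 format (10-point, threefold serial dilution).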

H1507Y mutant DNMT1 = test: Radioactive SPA, H1507Y DNMT1; assay type: biochemical, human
DNMT1 in HepG2 cells = DNMT1 in HepG2 cells (Homo sapiens, UniProt P26358); test: Cellular thermal shift assay; assay type: cell-based; settings: HepG2, 90 min
Chain of DNMT1 in HepG2 cells (P26358 whole entry): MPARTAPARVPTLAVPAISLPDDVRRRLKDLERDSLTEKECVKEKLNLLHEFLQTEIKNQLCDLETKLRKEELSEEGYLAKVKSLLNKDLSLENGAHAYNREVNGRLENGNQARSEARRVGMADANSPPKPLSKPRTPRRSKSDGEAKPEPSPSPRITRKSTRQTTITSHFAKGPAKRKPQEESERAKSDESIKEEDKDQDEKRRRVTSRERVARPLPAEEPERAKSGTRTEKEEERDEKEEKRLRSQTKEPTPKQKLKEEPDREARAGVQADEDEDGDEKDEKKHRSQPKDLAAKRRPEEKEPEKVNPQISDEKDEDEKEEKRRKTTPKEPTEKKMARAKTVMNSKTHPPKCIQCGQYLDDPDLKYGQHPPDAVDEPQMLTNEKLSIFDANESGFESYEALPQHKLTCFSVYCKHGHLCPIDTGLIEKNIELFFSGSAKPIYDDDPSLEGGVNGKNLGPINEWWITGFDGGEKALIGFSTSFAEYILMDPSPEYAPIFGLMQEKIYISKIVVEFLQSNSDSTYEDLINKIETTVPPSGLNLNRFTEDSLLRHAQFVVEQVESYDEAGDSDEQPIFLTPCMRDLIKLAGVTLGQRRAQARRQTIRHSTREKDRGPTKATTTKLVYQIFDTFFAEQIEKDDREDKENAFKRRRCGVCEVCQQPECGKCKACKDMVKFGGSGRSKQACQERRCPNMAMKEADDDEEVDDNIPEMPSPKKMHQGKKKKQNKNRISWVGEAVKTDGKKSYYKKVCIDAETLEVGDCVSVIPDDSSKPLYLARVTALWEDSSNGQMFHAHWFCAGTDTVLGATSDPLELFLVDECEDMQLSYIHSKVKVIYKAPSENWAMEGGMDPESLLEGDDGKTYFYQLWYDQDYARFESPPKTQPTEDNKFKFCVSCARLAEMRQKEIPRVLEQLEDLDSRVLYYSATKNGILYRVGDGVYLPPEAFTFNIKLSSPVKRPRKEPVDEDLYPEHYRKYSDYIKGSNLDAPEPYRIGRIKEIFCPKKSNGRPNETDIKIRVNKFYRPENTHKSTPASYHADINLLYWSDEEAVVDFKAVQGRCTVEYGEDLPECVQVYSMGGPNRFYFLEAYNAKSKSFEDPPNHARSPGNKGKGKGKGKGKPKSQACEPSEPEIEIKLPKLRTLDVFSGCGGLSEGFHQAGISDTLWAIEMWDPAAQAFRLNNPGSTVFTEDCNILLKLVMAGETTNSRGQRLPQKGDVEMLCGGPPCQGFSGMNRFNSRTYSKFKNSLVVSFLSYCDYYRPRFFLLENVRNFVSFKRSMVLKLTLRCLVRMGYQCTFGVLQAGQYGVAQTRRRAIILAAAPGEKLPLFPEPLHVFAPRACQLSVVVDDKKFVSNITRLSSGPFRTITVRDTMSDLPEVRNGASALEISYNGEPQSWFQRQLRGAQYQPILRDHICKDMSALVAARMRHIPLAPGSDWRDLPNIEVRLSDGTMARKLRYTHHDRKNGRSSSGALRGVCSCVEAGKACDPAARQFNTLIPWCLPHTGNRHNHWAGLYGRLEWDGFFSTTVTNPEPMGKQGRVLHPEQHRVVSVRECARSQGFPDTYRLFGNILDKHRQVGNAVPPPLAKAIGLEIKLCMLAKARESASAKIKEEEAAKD

Murine DNMT1 (731–1602) = Murine DNMT1 (731–1602) (Mus musculus, UniProt P13864); test: Investigation of covalent adduct; assay type: binding; settings: 25 μM, 20 h, hemi-methylated DNA
Chain of Murine DNMT1 (731–1602) (P13864 731-1602): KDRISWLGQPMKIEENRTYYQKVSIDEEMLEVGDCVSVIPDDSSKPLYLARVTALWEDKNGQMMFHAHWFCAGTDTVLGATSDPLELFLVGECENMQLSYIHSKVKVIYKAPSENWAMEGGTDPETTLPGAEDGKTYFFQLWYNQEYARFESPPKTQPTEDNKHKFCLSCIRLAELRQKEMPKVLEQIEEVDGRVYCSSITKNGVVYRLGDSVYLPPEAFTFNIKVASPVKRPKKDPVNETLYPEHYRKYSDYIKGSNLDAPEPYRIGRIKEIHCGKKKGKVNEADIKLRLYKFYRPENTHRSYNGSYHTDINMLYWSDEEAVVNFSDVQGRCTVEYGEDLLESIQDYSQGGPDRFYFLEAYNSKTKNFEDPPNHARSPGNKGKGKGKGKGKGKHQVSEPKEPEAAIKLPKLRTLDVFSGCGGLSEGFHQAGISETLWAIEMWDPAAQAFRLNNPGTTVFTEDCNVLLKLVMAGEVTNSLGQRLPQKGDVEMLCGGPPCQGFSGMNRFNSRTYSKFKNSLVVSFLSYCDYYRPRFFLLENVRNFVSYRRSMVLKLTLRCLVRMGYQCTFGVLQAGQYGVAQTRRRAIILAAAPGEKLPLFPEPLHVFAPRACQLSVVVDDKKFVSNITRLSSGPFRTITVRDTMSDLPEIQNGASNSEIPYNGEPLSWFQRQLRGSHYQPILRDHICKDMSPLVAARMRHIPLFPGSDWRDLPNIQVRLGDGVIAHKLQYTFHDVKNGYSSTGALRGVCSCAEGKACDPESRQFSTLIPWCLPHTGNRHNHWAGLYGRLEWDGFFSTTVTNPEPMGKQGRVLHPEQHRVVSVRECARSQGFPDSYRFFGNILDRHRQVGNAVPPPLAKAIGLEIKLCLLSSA
Method in brief: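 Murine DNMT1 (731–1602, 5.6 μM) incubated 20 h with 14-mer hemi-methylated DNA duplex (25 μM), with or without compound (25 μM). Buffer: 20 mM Tris pH 7.5, 50 mM NaCl, 5 mM DTT, 20% glycerol, 2.5% DMSO. Aliquots diluted fivefold in 0.05% TFA/0.1% formic acid; 20 pmol protein analysed by intact-mass TOF LC–MS for adducts.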

[4] = system: 51 hematologic cancer cell lines; test: 6-d proliferation, panel of 51 hematologic cancer cell lines; assay type: cell-based, human
Method in brief: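 6-d proliferation run by Horizon Discovery on its 2D OncoSignature panel. Compound given as a 10-point, threefold serial dilution, in triplicate. Growth-death index (GDI) runs from −100 (complete cell death) to 100 (no inhibition). Growth IC50 (gIC50) and GDI are reported per line.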

MV4–11 cells [5] = test: Global DNA methylation; assay type: cell-based, human; settings: MV4–11, day 4
Method in brief: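 MV4–11 cells plated in 10-cm dishes 24 h before treatment with 0.1% DMSO or compound (8-point, threefold serial dilution). Global 5-methylcytosine was measured, and treated values were normalized to vehicle control.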

[6] = system: AML cells (MV4–11, GDM-1, SKM-1); test: Western blotting; assay type: cell-based, human
Method in brief: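 Cells plated in 15-cm dishes 24 h before treatment with 0.1% DMSO or compound (6-point, fivefold serial dilution); GDM-1 cells were treated 2 d at 3.2–10,000 nM. Blots probed with IRDye secondary antibodies and imaged on a LI-COR Odyssey. Total H2AX (and vinculin for GDM-1) served as loading controls.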

Mouse pharmacokinetics = assay type: in vivo; settings: mice
Method in brief: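 Naive mice, 3 per group, each given a single dose: 2 mg kg⁻¹ i.v. (male CD-1), 2 mg kg⁻¹ s.c. (male C57/BL6) or 30 mg kg⁻¹ s.c. (female Nu/Nu). Composite blood samples were taken over 24 h and measured by HPLC–MS/MS. Parameters came from noncompartmental analysis of mean blood concentration–time profiles; AUC by linear trapezoidal rule.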

MV4–11 xenograft = test: Subcutaneous MV4–11 xenograft; assay type: in vivo, mouse
SKM-1 xenograft = test: Subcutaneous SKM-1 xenograft; assay type: in vivo, mouse
[7] = system: MV4–11 human systemic AML model; test: Disseminated MV4–11 AML model, survival; assay type: in vivo, mouse; settings: 30 d of dosing
SKM-1 tumors = test: Pharmacodynamics in SKM-1 tumors; assay type: in vivo, mouse; settings: SKM-1, 45 mg kg^−1, 8 d of dosing
Method in brief: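 SKM-1 subcutaneous xenografts in NOD-scid mice, 3 per group (24 total). Compound given s.c. twice daily in 10% captisol (pH 4.5–5) at 10 ml kg⁻¹. Tumors and blood collected 6 h after the last dose on day 8.5. Tumors assayed for global 5-methylcytosine; blood drug levels by HPLC–MS/MS after acetonitrile precipitation.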

[8] = Peripheral blood cell counts, SKM-1 study; assay type: in vivo, mouse
Method in brief: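 SKM-1 xenograft mice. Compound given s.c. twice daily in 10% captisol (pH 4.5–5); reference agent i.p. three times weekly; both at 10 ml kg⁻¹. Blood counts taken at end of dosing (day 28) and after 27 d recovery (day 55), n = 5 per group. One-way ANOVA with Dunnett's test, adjusted P; log₁₀-transformed where variances were unequal.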

[9] = mouse, in vivo, sc
Gla1 = Gla1 counter screen; assay type: biochemical; settings: read-out: Gla1 IC50; n = 40
[10] = Compound stability in media without or with cells; assay type: physicochemical; settings: 1,000 nM, media without or with MV4–11 cells, 37 °C
Method in brief: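 MV4–11 cells, or media alone, plated 24 h before adding compound (100 or 1000 nM) and incubated at 37 °C. Remaining compound was quantified by LC-MS/MS.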

[11] = system: hemi-methylated hairpin oligonucleotide; test: DNA binding assay
Method in brief: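 Differential scanning fluorimetry on hemi-methylated hairpin oligonucleotide (200 nM) with 100 μM compound or DMSO. Ramp 25–95 °C at 1 °C min⁻¹, fluorescence read after each step. n = 2 biologically independent experiments, two technical replicates each.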

DNMT1 [12] = biological target: T1, DNMT1 (Homo sapiens, UniProt P26358); test: Reversibility by rapid dilution; assay type: biochemical; settings: 100-fold rapid dilution
T1 sequence (P26358 whole entry): as the sequence (P26358 whole entry) above
Method in brief: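 DNMT1 preincubated 20 min with compound, then the complex was diluted 100-fold by adding substrates. Activity recovery was followed over 70 min by quenching at time points after dilution. Data were fit to a fixed steady-state velocity equation.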

DNMT1 [13] = biological target: T1, DNMT1; test: Radioactive SPA, DNMT1, 40-mer hemi-methylated DNA; assay type: biochemical; settings: read-out: DNMT1 IC50
[14] = system: bacterial M.SssI CpG DNMT; settings: cited from earlier work
DNMT1 (729-1600) = DNMT1 (729-1600) (human, UniProt P26358 729-1600); test: X-ray crystallography
Chain of DNMT1 (729-1600) (P26358 729-1600): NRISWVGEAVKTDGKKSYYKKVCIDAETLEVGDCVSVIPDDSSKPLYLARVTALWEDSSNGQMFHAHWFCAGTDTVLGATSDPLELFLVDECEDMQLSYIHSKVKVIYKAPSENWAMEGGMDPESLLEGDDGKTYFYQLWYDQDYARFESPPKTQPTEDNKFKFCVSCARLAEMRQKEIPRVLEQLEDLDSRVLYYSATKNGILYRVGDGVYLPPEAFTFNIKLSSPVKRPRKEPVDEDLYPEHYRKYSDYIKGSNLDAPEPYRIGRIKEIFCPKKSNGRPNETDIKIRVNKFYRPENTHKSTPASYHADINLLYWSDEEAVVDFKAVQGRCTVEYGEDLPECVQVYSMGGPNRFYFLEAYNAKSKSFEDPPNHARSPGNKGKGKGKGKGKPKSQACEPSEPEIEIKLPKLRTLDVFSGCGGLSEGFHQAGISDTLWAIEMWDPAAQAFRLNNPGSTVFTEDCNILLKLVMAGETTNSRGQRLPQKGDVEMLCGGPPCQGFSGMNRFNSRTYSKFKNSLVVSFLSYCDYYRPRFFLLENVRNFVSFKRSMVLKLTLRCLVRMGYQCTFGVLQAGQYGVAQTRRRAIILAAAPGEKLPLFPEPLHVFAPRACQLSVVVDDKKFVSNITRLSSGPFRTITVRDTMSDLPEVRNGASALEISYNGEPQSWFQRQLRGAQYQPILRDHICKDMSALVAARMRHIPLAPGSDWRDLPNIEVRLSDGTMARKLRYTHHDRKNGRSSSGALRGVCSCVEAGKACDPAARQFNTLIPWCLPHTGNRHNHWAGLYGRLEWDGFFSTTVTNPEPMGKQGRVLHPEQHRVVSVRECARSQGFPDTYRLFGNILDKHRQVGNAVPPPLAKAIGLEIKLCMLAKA

In the case of `Cc1cc(Nc2ccc(NC(=O)c3ccc(Nc4ccnc5ccccc45)cc3)cc2)nc(N)n1` [SGI-1027], the cell growth (MV4–11 cells [1]; MV4–11, day 6) is listed as “inhibited cell growth”, the “activity against DNMT1” value (DNMT1 [2]) is listed as “low μM activity” and the “activity against DNMT3A” value (DNMT3A) is listed as “low μM activity”.

With `CCc1c(C#N)c(SC(C(N)=O)c2ccccc2)nc(N2CCC(N)CC2)c1C#N` (stereo not drawn) [GSK3685032] the IC50 [3] was over 10000 nM, the IC50 (kinases (n = 369)) was over 10000 nM and the “reduction in inhibition of H1507Y mutant versus wild-type DNMT1” value (H1507Y mutant DNMT1) was over 350 fold. For the same molecule, the “cellular target engagement (DNMT1 thermal stabilization)” value (DNMT1 in HepG2 cells) was “stabilization of DNMT1”, the “covalent binding to DNMT1” value (Murine DNMT1 (731–1602)) was “noncovalent” and the IC50 ([4]; read-out: median growth IC50 (gIC50), day 6, median of panel) was 640 nM. For the same molecule, the “onset of growth inhibition” value (MV4–11 cells [1]; AML lines, 6 d time course) was at least 3 days, the “additional loss of global DNA methylation versus DAC” value (MV4–11 cells [5]) was 13% and the “maximal response, loss of global DNA methylation” value (MV4–11 cells [5]) was 83%. For the same molecule, the “effects on DNMT3A, DNMT3B or γH2AX” value [6] was “no immediate effects”, the blood half-life (Mouse pharmacokinetics) was over 1.8 h and the clearance (Mouse pharmacokinetics) was “low clearance”. The volume of distribution (Mouse pharmacokinetics) was “moderate volume of distribution”, the “dose giving clear tumor regression” value (MV4–11 xenograft; MV4–11, subcutaneous twice daily) was at least 30 mg/kg and the “animals maintaining tumor volumes ≤200 mm^3 while off drug” value (MV4–11 xenograft; MV4–11, ≥30 mg kg^−1, 4-week observation after dosing) was at least 60%. The “dose giving clear tumor regression” value (SKM-1 xenograft; SKM-1, subcutaneous twice daily) was at least 30 mg/kg, the “animals maintaining tumor volumes ≤200 mm^3 while off drug” value (SKM-1 xenograft; SKM-1, ≥30 mg kg^−1, 4-week observation after dosing) was at least 60% and the “mice surviving nearly 7 weeks after dosing ended” value [7] was 50%. The “survival benefit over vehicle” value [7] was over 43 days, the “maximal loss of DNA methylation in tumors” value (SKM-1 tumors) was 46% and the “neutrophils, red blood cells, platelets” value ([8]; day 28, 1 or 5 mg kg^−1) was “no statistically significant changes”. The well tolerated dose [9] was “at least 45 mg kg^−1”.

For `CCc1c(C#N)c(SC(C(N)=O)c2ccccc2)nc(N(C)C)c1C#N` (stereo not drawn) [GSK3484862], the IC50 (Gla1) was over 50000 nM, the chemical stability [10] was “chemically stable” and the “nonspecific DNA binding” value ([11]; 100 μM compound) was “did not bind DNA nonspecifically”. For the same molecule, the “Tm of hemi-methylated hairpin oligonucleotide” value ([11]; with DMSO or 100 μM compound) was 77.5 °C and the “reversibility of DNMT1 inhibition” value (DNMT1 [12]) was “rapidly reversible inhibition”.

With `Nc1ncnc2c1ncn2[C@@H]1O[C@H](CSCC[C@H](N)C(=O)O)[C@@H](O)[C@H]1O` [SAH, S-adenosyl-L-homocysteine, reference compound] the “reduction in inhibition of H1507Y mutant versus wild-type DNMT1” value (H1507Y mutant DNMT1) was “not observed”.

In the case of `CCc1c(C#N)c(SCc2ccc(N(C)S(C)(=O)=O)cc2)nc(N(C)CCNC)c1C#N` [GSK3830052], the IC50 (DNMT1 [13]) is reported as 110 ± 20 nM.

With `Nc1ncn([C@H]2C[C@H](O)[C@@H](CO)O2)c(=O)n1` [DAC, decitabine, reference compound] the “cell lines with negative growth–death index (GDI)” value ([4]; day 6) was 80%, the “onset of cell death (negative GDI)” value (MV4–11 cells [1]; MV4–11) was 2 days and the “concentration above which DNA hypomethylation and gene activation diminish” value (MV4–11 cells [5]) was “above 350 nM”. The “lowest dose with accumulation of γH2AX (DNA damage)” value [6] was 16 nM, the “tumor growth inhibition relative to vehicle” value (MV4–11 xenograft; MV4–11, intraperitoneal three times weekly, not statistically significant) was 57% and the “tumor growth inhibition relative to vehicle” value (SKM-1 xenograft; SKM-1, intraperitoneal three times weekly, not statistically significant) was 18%. The “survival benefit over vehicle” value [7] was 13 days and the “neutrophils, red blood cells, platelets” value ([8]; day 28, DAC intraperitoneal three times weekly) was “statistically significant decreases”.

In the case of `O=C(O)C(Cc1c[nH]c2ccccc12)N1C(=O)c2ccccc2C1=O` (stereo not drawn) [RG-108], the IC50 [14] is given as 12 nM.

B1: 12-bp hemi-methylated DNA with zebularine (dsDNA)
DNA 1: GAGGCCGCCTGC
DNA 2: GCAGGCGGCCTC
modifications: strand 1 C6 = 5-methylcytosine (M); strand 2 C6 = zebularine (Z, in place of target cytidine)
B1: binds (DNMT1 (729-1600)).
